Source: PubChem BioAssay
Records with an inconclusive call do not appear.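 The calls were made as follows, unless noted: active = viability increase at or above a cutoff of the median across tested compounds plus 3 SD (cut at about 8.5% in these data, passing the limit was not always enough); inconclusive = some gains above the cutoff, reason not given; inactive = the rest.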

What was measured:
[1] = S. cerevisiae growth inhibition in permissive medium (OD615), pilot counter-assay for S. cerevisiae lifespan shortening project, permissive growth control (AID 705;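 active = growth inhibition above 25% in both replicates, a cutoff set 3 SD above the mean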); conditions: OD615, 24 h, at 10 µM, hits give high values
How it was run: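 System: engineered DeaD yeast; Medium: permissive raffinose/galactose medium; Compound dosing: 10 µM single dose, 0.25% DMSO; Incubation: 4 h cell pre-growth, 24 h exposure at 30 °C; Technique: OD at 615 nm; Evaluation: growth inhibition from lowered OD615 after 24 h.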

[2] = S. cerevisiae growth inhibition in restrictive medium, OD615, pilot screen, restrictive growth control, yeast lifespan reduction project (AID 706;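 active = growth inhibition above a set limit, 3 SD over mean compound inhibition, in both replicates, cut at about 43% in these data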;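 also: modified DeaD lifespan yeast strain shifted to restrictive glucose medium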); conditions: OD615, 48 h, at 10 µM, hits give high values
How it was run: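 Material: modified S. cerevisiae; buffer or medium: CSMM-D glucose medium; doses: one concentration, 10 µM final, 0.25% DMSO; incubation: 48 h compound exposure at 30 °C; detection: optical density at 615 nm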

[3] = doxorubicin toxicity protection in MRP-1 cells – H69AR cells, CellTiter-Glo, duplicate, MRP-1 activator project, pilot screen (AID 807); conditions: H69AR viability with doxorubicin, CellTiter-Glo luminescence; at 10 µM; hits give high values;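 also: compound pretreatment 18-22 h then 72 h combined with doxorubicin; 0% = doxorubicin alone and 100% = vehicle without doxorubicin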
[4] = viability of HCT116 without oncogenic beta-catenin – human colon tumor cells, pilot screen (AID 823;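 active = cell viability at or below a set limit in both duplicate runs, the limit being the all-compound median minus 4 SD, cut at about 23% in these data, passing the limit was not always enough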;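 also: 0% = wells killed by 20 µM Hyamine and 100% = untreated DMSO cell wells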); conditions: HCT116 beta-catenin knockout viability, CellTiter-Glo, 60 h; at 10 µM; hits give low values
[5] = viability of PTEN-null HCT116 cells – cell-based, HCT116 clonal line, CellTiter-Glo, pilot screen (AID 824;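 active = viability at or below 27.92% in each of two runs, the all-compound median minus 4 SD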;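 also: 0% = 20 µM Hyamine control and 100% = vehicle cell control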); conditions: HCT116 PTEN-deleted viability, 60 h, at 10 µM, hits give low values
[6] = RAM pathway blockade in budding yeast – dse1pr::URA3 reporter, 5-FOA selection, pilot screen (AID 869;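 active = inhibition over a set limit, the all-compound mean plus 3 SD, in both replicate runs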;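 also: 0% = DMSO wells with no growth and 100% = 10 µM 1-NA-PP1 with full growth; RAM network block rescues cells from 5-FOA so hits raise OD615 growth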); conditions: S. cerevisiae dse1pr::URA3 5-FOA growth, OD615, 2 d; at 10 µM; hits give high values; strain carries analog-sensitive mutant Cbk1 kinase
[7] = RAM signaling pathway blockade in yeast – S. cerevisiae, Pdr1DBD-CYC8 efflux-inhibited sensitized strain, primary screen (AID 1298;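 active = RAM network inhibition above 8.4% in each of two replicates, 3 SD over the compound average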;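 also: 0% = DMSO untreated cells without growth and 100% = 10 µM 1-NA-PP1 full growth; higher means more yeast growth rescued from 5-FOA killing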); conditions: S. cerevisiae cbk1-as DSE1-URA3 strain, 5-FOA growth OD615, 2 d; at 50 µM; hits give high values

CCn1cc(C(=O)NCCCN2CC(C)CC(C)C2)c(=O)c2cc(S(=O)(=O)N(C)C)ccc21 (stereo unspecified)
inactive: growth inhibition [1] -10.3% | growth inhibition [2] -19.1% | viability increase [3] -2.78% | viability [4] 96% | viability [5] 98.7% | inhibition [6] 0.88% | RAM network inhibition [7] -0.73%

N#CC1=C(N)Oc2c(sc3ccccc23)C1c1ccco1 (stereo unspecified)
inactive: growth inhibition [1] -25.7% | growth inhibition [2] -4.08% | viability increase [3] -4.53% | viability [4] 63.3% | viability [5] 65.2% | inhibition [6] 1.22% | RAM network inhibition [7] -0.62%

CCC1(C(=O)O)NC(c2cc(OC)ccc2O)C2C(=O)N(Cc3ccccc3)C(=O)C21 (stereo unspecified)
inactive: growth inhibition [1] 2.51% | growth inhibition [2] -7.93% | viability increase [3] -0.32% | viability [4] 102% | viability [5] 99.8% | inhibition [6] 0.37% | RAM network inhibition [7] 1.51%

CCOc1ccc(NC(=O)c2ccc(S(=O)(=O)N(C)C)cc2)cc1
inactive: growth inhibition [1] -12.8% | growth inhibition [2] -7.66% | viability increase [3] 0.26% | viability [4] 102% | viability [5] 92.4% | inhibition [6] 1.32% | RAM network inhibition [7] 1.71%

COCCN1C(=O)c2oc3ccccc3c(=O)c2C1c1cccc(O)c1 (stereo unspecified)
inactive: growth inhibition [1] -7% | growth inhibition [2] -8.97% | viability increase [3] -0.6% | viability [4] 107% | viability [5] 94.3% | inhibition [6] 1.1% | RAM network inhibition [7] 2.85%

COc1cccc(C2C(C(=O)OCc3ccccc3)=C(C)Nc3ncnn32)c1OC (stereo unspecified)
inactive: growth inhibition [1] -8.96% | growth inhibition [2] 1.86% | viability increase [3] 0.73% | viability [4] 103% | viability [5] 83.5% | inhibition [6] 2.32% | RAM network inhibition [7] 4.9%

COc1ccc(C(=O)c2coc3ccc(O)c(CN(C)C)c23)cc1
inactive: growth inhibition [1] -15% | growth inhibition [2] -11.6% | viability increase [3] -2.46% | viability [4] 84.4% | viability [5] 76.1% | inhibition [6] 0.74% | RAM network inhibition [7] -1.93%

Clc1ccc(-c2nnc(N3CCCC3)nn2)cc1
inactive: growth inhibition [1] -7.18% | growth inhibition [2] 4.79% | viability increase [3] -2.71% | viability [4] 86.6% | viability [5] 92.2% | inhibition [6] 0.995% | RAM network inhibition [7] 0.52%

COc1cccc(NC=C2C(=O)OC3(CCCCC3)OC2=O)c1
inactive: growth inhibition [1] -8.74% | growth inhibition [2] 5.97% | viability increase [3] -1.85% | viability [4] 95.1% | viability [5] 104% | inhibition [6] 2.04% | RAM network inhibition [7] 5.16%

O=C(Nc1ccccc1)OCCOc1ccccc1
inactive: growth inhibition [1] -9.16% | growth inhibition [2] 4.62% | viability increase [3] 2.54% | viability [4] 91.7% | viability [5] 100% | inhibition [6] 2.92% | RAM network inhibition [7] 1.95%

CC(=O)c1ccc(OCC(O)Cn2nnc3ccccc32)cc1 (stereo unspecified)
inactive: growth inhibition [1] -15.7% | growth inhibition [2] -1.76% | viability increase [3] 0.2% | viability [4] 87.6% | viability [5] 97.9% | inhibition [6] 0.455% | RAM network inhibition [7] 7.79%

O=C(Nc1nnc(-c2ccc(F)cc2)o1)c1ccco1
inactive: growth inhibition [1] -6.49% | growth inhibition [2] -4.85% | viability increase [3] -3.74% | viability [4] 97.5% | viability [5] 92.8% | inhibition [6] 1.46% | RAM network inhibition [7] 0.1%

CC1(C)CC(n2c(NCCO)nc3c(c2=O)C2(CCCC2)Cc2ccccc2-3)CCO1 (stereo unspecified)
inactive: growth inhibition [1] 11.7% | growth inhibition [2] 2.4% | viability increase [3] -6.73% | viability [4] 96.2% | viability [5] 93.4% | inhibition [6] 0.65% | RAM network inhibition [7] 7.43%

Cc1sc2nc(SCC(=O)NCc3ccco3)n(C)c(=O)c2c1C
inactive: growth inhibition [1] -4.25% | growth inhibition [2] -12.5% | viability increase [3] -4.96% | viability [4] 105% | viability [5] 94.3% | inhibition [6] 2.1% | RAM network inhibition [7] 3.82%

CS(=O)(=O)NCCCc1ccccc1
inactive: growth inhibition [1] -3.13% | growth inhibition [2] 9.6% | viability increase [3] -1.36% | viability [4] 96.6% | viability [5] 94.5% | inhibition [6] 0.325% | RAM network inhibition [7] -0.88%

c1ccc2[nH]c(SCCN3CCOCC3)nc2c1
inactive: growth inhibition [1] -2.45% | growth inhibition [2] 8.19% | viability increase [3] -1.11% | viability [4] 98.9% | viability [5] 104% | inhibition [6] -0.025% | RAM network inhibition [7] 1.35%

CC(=O)N1CCc2c(sc(NC(=O)CN3C(=O)CCC3=O)c2C(N)=O)C1
inactive: growth inhibition [1] -11.6% | growth inhibition [2] -14.8% | viability increase [3] -1.16% | viability [4] 100% | viability [5] 99.3% | inhibition [6] 1.53% | RAM network inhibition [7] 2.93%

CC1CCc2nn(CC(=O)NC3CCCC3)cc2C1 (stereo unspecified)
inactive: growth inhibition [1] 0.6% | growth inhibition [2] 10.9% | viability increase [3] -1.14% | viability [4] 105% | viability [5] 92.9% | inhibition [6] 0.925% | RAM network inhibition [7] 0.63%
